ChEMBL document CHEMBL5303300, “EUbOPEN Chemogenomics Library - Multiplex” (2023)
Values joined by “and” are separate entries in the source; they are usually repeats but may differ in a detail not shown here. Equal values may be shown once.

Experiments:
Fibroblast = assay: Multiplex assay against human fibroblast; assay type: toxicity, cell-based; conditions: number of replicates 2
Procedure, shortened: (§1)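 Live cells were stained at seeding with Hoechst33342, BioTracker Green Microtubule Cytoskeleton Dye, MitoTracker Red and Annexin V Alexa Fluor 680. Following compound addition, they were imaged on a CQ1 microscope at 37°C and 5% CO2 and gated by CellPathfinder machine learning into Hoechst high-intensity objects or normal cells, with normal cells split into healthy, pyknosed or fragmented nuclei and pyknosed cells into mitotic or apoptotic. Tubulin, mitochondrial-mass and membrane-permeability phenotypes are per cents of healthy-nucleus cells.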

U2OS = assay: Multiplex assay against U2OS; assay type: toxicity, cell-based; conditions: human, number of replicates 2; procedure, shortened: as §1
[1] = 24 h, 1 µM, compound concentration 1 uM
[2] = 24 h, 10 µM, compound concentration 10 uM
[3] = 48 h, 1 µM, compound concentration 1 uM
[4] = 48 h, 10 µM, compound concentration 10 uM
[5] = 12 h, 1 µM, compound concentration 1 uM
[6] = 12 h, 10 µM, compound concentration 10 uM

Q: Which results are given for `COc1ccc2cc(S(=O)(=O)N[C@H](CC(=O)N[C@H](Cc3ccc(CN4[C@H](C)CCC[C@@H]4C)cc3)C(=O)N(C)C(C)C)c3ccc4c(c3)OCO4)ccc2c1.Cl`?
A: Population Mitotic Cells (%) (Fibroblast; [1]): 56% and 33%; Population Normal (%) (Fibroblast; [1]): 100%; Population Pyknosed Nuclei (%) (Fibroblast; [1]): 13% and 12%; Population Tubulin-Different-Phenotype (%) (Fibroblast; [1]): 64% and 56%; Total Cell Count (Fibroblast; [1]): 171 and 286; Population Apoptotic (%) (Fibroblast; [2]): 80%; Population Fragmented Nuclei (%) (Fibroblast; [2]): 20% and 16%; Population Healthy Nuclei (%) (Fibroblast; [2]): 56% and 57%; Population Hoechst High Intensity Objects (%) (Fibroblast; [2]): 1% and 0%; Population Membrane Permeable-Phenotype (%) (Fibroblast; [2]): 14% and 7%; Population Mitochondria Different-Phenotype (%) (Fibroblast; [2]): 42% and 56%; Population Mitotic Cells (%) (Fibroblast; [2]): 19% and 20%; Population Normal (%) (Fibroblast; [2]): 98% and 99%; Population Pyknosed Nuclei (%) (Fibroblast; [2]): 23% and 25%; Population Tubulin-Different-Phenotype (%) (Fibroblast; [2]): 93% and 92%; Total Cell Count (Fibroblast; [2]): 159 and 220; Population Apoptotic (%) (Fibroblast; [3]): 77% and 72%; Population Fragmented Nuclei (%) (Fibroblast; [3]): 36% and 29%; Population Healthy Nuclei (%) (Fibroblast; [3]): 53% and 64%; Population Hoechst High Intensity Objects (%) (Fibroblast; [3]): 0%; Population Membrane Permeable-Phenotype (%) (Fibroblast; [3]): 2% and 3%; Population Mitochondria Different-Phenotype (%) (Fibroblast; [3]): 9% and 7%; Population Mitotic Cells (%) (Fibroblast; [3]): 22% and 27%; Population Normal (%) (Fibroblast; [3]): 99% and 100%; Population Pyknosed Nuclei (%) (Fibroblast; [3]): 9% and 5%; Population Tubulin-Different-Phenotype (%) (Fibroblast; [3]): 28% and 50%; Total Cell Count (Fibroblast; [3]): 326 and 194; Population Apoptotic (%) (Fibroblast; [4]): 88% and 86%; Population Fragmented Nuclei (%) (Fibroblast; [4]): 24% and 18%; Population Healthy Nuclei (%) (Fibroblast; [4]): 62% and 65%; Population Hoechst High Intensity Objects (%) (Fibroblast; [4]): 5% and 9%; Population Membrane Permeable-Phenotype (%) (Fibroblast; [4]): 8% and 10%; Population Mitochondria Different-Phenotype (%) (Fibroblast; [4]): 46% and 55%; Population Mitotic Cells (%) (Fibroblast; [4]): 11% and 13%; Population Normal (%) (Fibroblast; [4]): 94% and 90%; Population Pyknosed Nuclei (%) (Fibroblast; [4]): 12% and 15%; Population Tubulin-Different-Phenotype (%) (Fibroblast; [4]): 87% and 83%; Total Cell Count (Fibroblast; [4]): 138 and 202; Population Apoptotic (%) (U2OS; [5]): 20% and 30%; Population Fragmented Nuclei (%) (U2OS; [5]): 8% and 4%; Population Healthy Nuclei (%) (U2OS; [5]): 76% and 85%; Population Hoechst High Intensity Objects (%) (U2OS; [5]): 2% and 0%; Population Membrane Permeable-Phenotype (%) (U2OS; [5]): 11% and 14%; Population Mitochondria Different-Phenotype (%) (U2OS; [5]): 7% and 20%; Population Mitotic Cells (%) (U2OS; [5]): 80% and 69%; Population Normal (%) (U2OS; [5]): 97% and 99%; Population Pyknosed Nuclei (%) (U2OS; [5]): 14% and 10%; Population Tubulin-Different-Phenotype (%) (U2OS; [5]): 30% and 45%; Population Apoptotic (%) (U2OS; [6]): 100% and 66%; Population Healthy Nuclei (%) (U2OS; [6]): 50% and 75%; Population Hoechst High Intensity Objects (%) (U2OS; [6]): 3% and 0%; Population Membrane Permeable-Phenotype (%) (U2OS; [6]): 81% and 37%; Population Mitochondria Different-Phenotype (%) (U2OS; [6]): 81% and 58%; Population Normal (%) (U2OS; [6]): 96% and 100%; Population Pyknosed Nuclei (%) (U2OS; [6]): 18% and 21%; Population Tubulin-Different-Phenotype (%) (U2OS; [6]): 93% and 100%; Population Apoptotic (%) (U2OS; [1]): 50%; Population Fragmented Nuclei (%) (U2OS; [1]): 5% and 6%; Population Healthy Nuclei (%) (U2OS; [1]): 79% and 73%; Population Hoechst High Intensity Objects (%) (U2OS; [1]): 2% and 0%; Population Membrane Permeable-Phenotype (%) (U2OS; [1]): 3% and 11%; Population Mitochondria Different-Phenotype (%) (U2OS; [1]): 12% and 21%; Population Mitotic Cells (%) (U2OS; [1]): 50% and 49%; Population Normal (%) (U2OS; [1]): 97% and 99%; Population Pyknosed Nuclei (%) (U2OS; [1]): 15% and 19%; Population Tubulin-Different-Phenotype (%) (U2OS; [1]): 32% and 42%; Population Apoptotic (%) (U2OS; [2]): 72% and 81%; Population Fragmented Nuclei (%) (U2OS; [2]): 21% and 7%; Population Healthy Nuclei (%) (U2OS; [2]): 43% and 62%; Population Hoechst High Intensity Objects (%) (U2OS; [2]): 3% and 0%; Population Membrane Permeable-Phenotype (%) (U2OS; [2]): 92% and 74%; Population Mitochondria Different-Phenotype (%) (U2OS; [2]): 71% and 61%; Population Mitotic Cells (%) (U2OS; [2]): 27% and 18%; Population Normal (%) (U2OS; [2]): 96% and 100%; Population Pyknosed Nuclei (%) (U2OS; [2]): 34% and 30%; Population Tubulin-Different-Phenotype (%) (U2OS; [2]): 100% and 98%; Population Apoptotic (%) (U2OS; [3]): 76% and 84%; Population Fragmented Nuclei (%) (U2OS; [3]): 18% and 7%; Population Healthy Nuclei (%) (U2OS; [3]): 60% and 74%; Population Hoechst High Intensity Objects (%) (U2OS; [3]): 0%; Population Membrane Permeable-Phenotype (%) (U2OS; [3]): 7% and 13%; Population Mitochondria Different-Phenotype (%) (U2OS; [3]): 10% and 18%; Population Mitotic Cells (%) (U2OS; [3]): 23% and 15%; Population Normal (%) (U2OS; [3]): 100% and 99%; Population Pyknosed Nuclei (%) (U2OS; [3]): 20% and 17%; Population Tubulin-Different-Phenotype (%) (U2OS; [3]): 25% and 32%; Population Apoptotic (%) (U2OS; [4]): 100% and 95%; Population Healthy Nuclei (%) (U2OS; [4]): 22% and 42%; Population Hoechst High Intensity Objects (%) (U2OS; [4]): 0%; Population Membrane Permeable-Phenotype (%) (U2OS; [4]): 83% and 85%; Population Mitochondria Different-Phenotype (%) (U2OS; [4]): 50% and 70%; Population Mitotic Cells (%) (U2OS; [4]): 0% and 4%; Population Normal (%) (U2OS; [4]): 100%; Population Pyknosed Nuclei (%) (U2OS; [4]): 40% and 51%; Population Tubulin-Different-Phenotype (%) (U2OS; [4]): 83% and 99%
